# Screening results as filed in PubChem.
# HCV core dimer: blocks dimerization of HCV core protein; AID 1899; actives 0.33% (n = 300,000); inhibition, % at 5 µM; TR-FRET GST/Flag-core106 dimerization, 1536-well;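 active = inhibition above the mean of all tested compounds plus 3 SD, set per screening campaign, cut at about 45% in these data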
#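 test system = GST/Flag-tagged HCV core106 proteins | probe or stimulus = Eu donor and XL665 acceptor anti-tag antibodies | times = compound-protein-antibody incubation 4 h at 22.5 °C | signal = TR-FRET, excitation 340 nm, emission 617 and 671 nm | measure = percent inhibition of core106 dimerization signal | controls = wells lacking GST-core106 and wells with excess unlabelled core106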
# UHRF1 MBD2 ctr: UHRF1 methyl-DNA binding inhibition. UHRF1 binding to methylated oligo, TR-FRET. actives 0.75% (n = 370,000). Q96T88. inhibition, % at 4.4 µM. AID 687016; in the data active = inhibition above about 21%;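 note: UHRF1 SRA domain binding a hemimethylated CpG hairpin DNA probe; 0% = median of test compound wells and 100% = reference inhibitor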
# MBD2 DNA inh: blocks human MBD2 binding to methylated DNA; Q9UBB5; TR-FRET, MBD2 binding to methylated oligonucleotide; inhibition, % at 4.4 µM; actives 0.31% (n = 370,000); in the data active = inhibition above about 13%
# Target sequence (Q9UBB5 whole entry, looked up): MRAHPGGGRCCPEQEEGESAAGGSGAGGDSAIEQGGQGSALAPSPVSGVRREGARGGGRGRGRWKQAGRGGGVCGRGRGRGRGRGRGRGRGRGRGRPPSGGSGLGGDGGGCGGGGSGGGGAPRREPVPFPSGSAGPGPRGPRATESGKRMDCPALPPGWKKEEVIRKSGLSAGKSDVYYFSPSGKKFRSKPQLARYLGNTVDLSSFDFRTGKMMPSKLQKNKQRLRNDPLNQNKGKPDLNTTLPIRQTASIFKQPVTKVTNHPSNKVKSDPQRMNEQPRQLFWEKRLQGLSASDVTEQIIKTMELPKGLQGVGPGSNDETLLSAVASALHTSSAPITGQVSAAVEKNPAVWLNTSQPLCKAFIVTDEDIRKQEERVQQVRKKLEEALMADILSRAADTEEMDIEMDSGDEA
# LEDGF integ inh: blocks HIV-1 LEDGF/p75-dependent DNA integration. TR-FRET IN-LEDGF/p75 DNA integration, Eu/Cy5. inhibition, % at 3.7 µM. actives 0.64% (n = 370,000). AID 743269;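 active = inhibition above the screen-wide mean plus 3 SD, cut at about 13% in these data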;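 note: signal is the Cy5 over europium emission ratio at 671 and 618 nm; 0% = plate median of compound wells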
# TDP2 inh: TDP2 (human) inhibition, absorbance primary screen | O95551 | recombinant TDP2, T5PNP hydrolysis, p-nitrophenol absorbance 415 nm | inhibition, % at 12.8 µM | actives 0.34% (n = 370,000);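 active = inhibition above the mean of all tested compounds plus 3 SD, set per campaign, cut at about 25% in these data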;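 note: 0% = DMSO with enzyme and 100% = buffer with substrate but no TDP2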
#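 System: recombinant human TDP2 / Amount: 120 nM TDP2 per well / Also added: 5 mM T5PNP chromogenic substrate / Doses: 12.8 µM single point, 1% DMSO / Incubation: 2 h at 37 °C / Detection: p-Nitrophenol epi absorbance / Evaluation: % inhibition relative to enzyme-containing and enzyme-free wells / Repeats: singlicate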
# IN multimer act: HIV-1 integrase multimerization activation, counter-screen. shares compounds with LEDGF integ inh. TR-FRET HIV-1 integrase multimerization, biochemical. activation, % at 7.7 µM. actives 17% (n = 2,000); in the data active = activation above about 8.9%
# TR-FRET interf: optically interferes with TR-FRET readout in LEDGF counter-screen. shares compounds with LEDGF integ inh. TR-FRET optical interference counterscreen, HIV-1 IN multimerization. inhibition, % at 7.7 µM. 2,000 tested, under 10 active. AID 1053135;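 active = inhibition above the mean over all tested compounds plus 3 SD, which no compound reached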;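 note: 0% = integrase with antibodies and DMSO and 100% = antibodies without integrase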
# IN-LEDGF confirm: confirmation of HIV-1 LEDGF/p75-dependent integration inhibitors; TR-FRET LEDGF/p75-dependent HIV-1 integration, biochemical; inhibition, % at 3.7 µM; actives 36% (n = 2,000); shares compounds with LEDGF integ inh; in the data active = inhibition above about 14%
# The depositor's hits bear a star; · = no result given. Only some compounds are listed: those with a hit (about 1.8% of all), similar ones and a draw of the others.
SMILES,HCV core dimer,UHRF1 MBD2 ctr,MBD2 DNA inh,LEDGF integ inh,TDP2 inh,IN multimer act,TR-FRET interf,IN-LEDGF confirm
O=C1c2c(O)cc(O)cc2O[C@@]12c1c(cc(O)c3c1O[C@H](c1ccc(O)cc1)[C@@H](O)C3)O[C@@H]2c1ccc(O)cc1,-7,24*,4,18*,7,13*,-67,39*
COc1cc2c3nnc(-c4ccc(F)cc4)c-3cn(Cc3ccccc3)c2cc1OC,12,4,-4,31*,0,-1,5,-5
Cc1nn(CCc2n[nH]c(=S)n2-c2ccc(F)c(Cl)c2)c(C)c1[N+](=O)[O-],-2,-3,2,0,5,·,·,·
O=C(NCCc1ccccc1)OCc1cn(Cc2cccc(Cl)c2)nn1,·,1,-1,4,6,·,·,·
COC(=O)C[C@H]1CC[C@@H]2[C@H](COc3ccc(NC(=O)NCc4ccccc4)cc3C(=O)N2C)O1,·,5,5,3,3,·,·,·
C[C@@H]1C[C@H](O)CCCCCC(=O)Cc2cc(O)cc(O)c2C(=O)O1,·,1,0,1,-4,·,·,·
CC(=O)N[C@H]1C[C@@H]2O[C@H](CO)CC[C@@H]2O[C@@H]1CCc1ccc(-c2ccc(F)cc2)cc1,·,4,4,4,-2,·,·,·
Brc1ccc(-c2csc(N3CCNCC3)n2)cc1,·,-2,-2,4,-8,·,·,·
Nc1c(N(C(=O)Nc2ccc(Cl)c(Cl)c2)C2CCCC2)c(=O)[nH]c(=O)n1Cc1ccccc1,9,-1,3,14*,0,1,-3,1
O=C(OCC(=O)N(Cc1ccccc1)Cc1ccccc1)c1ccccc1NCCO,4,5,1,3,15,·,·,·
O=C(NC1(C(F)(F)F)N=C(c2ccccc2)NC1=O)c1ccccc1 (configuration not stated),-11,-4,3,0,4,·,·,·
CCCCN1C(=O)C(=Nc2cccc3cnccc23)c2ccccc21,8,-4,-17,16*,1,1,-6,23*
O=C(c1ccc(F)cc1)C1CCN(C(=O)c2ccc(F)cc2)CC1,4,-1,-5,-4,-2,·,·,·
COc1ccc(NC(=S)N2CCC(NC(=O)c3ccc(OC)cc3)CC2)cc1,-4,-2,1,27*,5,-1,7,0
CC(C)CN=Cc1c(O)c([N+](=O)[O-])cc2oc3c(c12)CCCC3,13,-13,-14,49*,8,0,1,66*
O=C(c1cccc(F)c1F)N1CCCC(c2nc(-c3cccs3)no2)C1 (configuration not stated),·,-1,2,0,7,·,·,·
COc1ccc(CNc2ccc(N3CCN(C(C)=O)CC3)cc2)cc1OC,·,-1,-4,15*,-8,4,-19,0
CC1(OC(=O)CCc2ccccc2)C(=O)C=C2C=C3CCCN3C=C2C1=O (configuration not stated),20,7,-3,20*,8,1,-3,23*
Clc1ccc([C@H]2OC[C@@]3(CNCCc4c[nH]c5ccccc45)CS[C@H](c4ccc(Cl)cc4)N23)cc1,·,-1,-6,8,-4,·,·,·
CCCCNC(=O)C1c2ccccc2OCC(=O)N1Cc1ccccn1 (configuration not stated),·,0,2,30*,3,-3,14,3
C[C@H]1C2CC(OC(=O)Nc3cccc(C(F)(F)F)c3)C(C2)[C@H]2CCCCN21 (some centres not stated),·,0,3,-1,9,·,·,·
CC1NC(=O)NC1CCCCCC(=O)Nc1ccc(F)c(Cl)c1 (configuration not stated),-5,-2,-4,74*,5,1,-3,92*
CNc1ccc(Br)cc(C(=O)/C=C/c2cccc(Cl)c2Cl)c1=O,·,5,-1,15*,-8,0,-1,21*
Cc1ccc(NC(=O)CNC(=O)N2CC(=O)Nc3ccccc32)cc1F,-6,4,2,0,9,·,·,·
